Bioassay records as filed in PubChem.
Shown are actives, neighbours in structure and some others; about 1.7% of the full set was active somewhere.
Myeloid diff MLP: promotes myeloid progenitor differentiation | calls only at 10 µM | 360,000 compounds, 1% hits | AID 624256 | ER-HoxA9 myeloid progenitors, lysozyme-GFP differentiation, flow cytometry;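 active = normalized GFP-positive differentiation at or above the plate's own cutoff, the solvent-only control mean plus 3 SD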;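 note: cells exposed to compound for four days before flow analysis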
T cell HTS: modulates CD8 T cell binding to vesicles; 2C CD8+ T cell-vesicle binding, flow cytometry; active compounds read low; response (vesicle binding), % at 7 µM; 330,000 compounds, 0.068% hits;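 active = response, share of CD8 T cells binding vesicles, and their 90th percentile fluorescence all below set limits, cut at about 80% in these data, passing the limit was not always enough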;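 note: values below 100% mean blocked vesicle binding to the CD8+ T cells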
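Read-out – percent CD8+ FL2 mean versus row control · System – murine 2C transgenic CD8+ T lymphocytes · Times – 1.5 h cell–vesicle binding at 37 °C, then 20 min icy labelling · Control set – naked vesicles low, QL9 vesicles with vehicle high · Detection – cytometric PE anti-B7-1 and Alexa647 anti-CD8 signals after 1% paraformaldehyde fixation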
Vif inh: HIV Vif inhibition; HEK293T cells, Vif self-association by quenched fluorescence, imaging, 24 h; inhibition, % at 7.49 µM; 340,000 compounds, 0.35% hits; in the data active = inhibition above about 50%, passing the limit was not always enough
DSG3 Ab inh: blocks pemphigus antibody binding to human desmoglein-3 | P32926 | DSG3-coupled beads, scFv-anti-DSG3-GFP binding, flow cytometry; active compounds read low | binding (percent of control), % at 10 µM | 310,000 compounds, 0.48% hits | AID 588358;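 active = binding more than 3 SD below its plate's average and above zero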;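 note: hits lower antibody fragment binding to DSG3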
Target sequence (P32926 whole entry, looked up, the tested form may be a part): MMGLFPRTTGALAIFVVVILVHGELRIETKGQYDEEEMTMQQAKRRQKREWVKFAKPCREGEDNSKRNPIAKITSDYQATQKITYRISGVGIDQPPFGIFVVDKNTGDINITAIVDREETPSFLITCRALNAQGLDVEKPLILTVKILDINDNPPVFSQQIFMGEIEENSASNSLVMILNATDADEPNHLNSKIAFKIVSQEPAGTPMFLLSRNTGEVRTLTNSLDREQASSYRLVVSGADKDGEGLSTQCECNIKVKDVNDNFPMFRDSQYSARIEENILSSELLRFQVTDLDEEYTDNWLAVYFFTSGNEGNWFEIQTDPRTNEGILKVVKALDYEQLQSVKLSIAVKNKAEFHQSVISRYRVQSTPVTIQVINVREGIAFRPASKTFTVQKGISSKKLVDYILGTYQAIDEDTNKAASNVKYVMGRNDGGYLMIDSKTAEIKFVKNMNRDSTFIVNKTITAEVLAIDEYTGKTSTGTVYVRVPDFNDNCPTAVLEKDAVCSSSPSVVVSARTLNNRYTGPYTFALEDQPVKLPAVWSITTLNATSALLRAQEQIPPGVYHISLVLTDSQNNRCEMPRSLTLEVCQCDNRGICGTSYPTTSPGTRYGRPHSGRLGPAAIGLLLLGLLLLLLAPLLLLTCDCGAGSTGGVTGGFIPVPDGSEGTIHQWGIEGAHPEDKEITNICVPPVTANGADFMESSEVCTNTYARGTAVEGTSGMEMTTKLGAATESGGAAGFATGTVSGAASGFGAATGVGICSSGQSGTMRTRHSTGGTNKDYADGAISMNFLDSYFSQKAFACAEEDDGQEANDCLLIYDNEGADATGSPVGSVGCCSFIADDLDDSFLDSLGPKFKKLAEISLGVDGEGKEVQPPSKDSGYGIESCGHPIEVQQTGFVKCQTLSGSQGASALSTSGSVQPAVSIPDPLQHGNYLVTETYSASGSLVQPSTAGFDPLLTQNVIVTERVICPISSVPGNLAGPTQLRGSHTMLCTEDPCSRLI
The depositor's hits bear a star; i = inactive; ? = inconclusive; . = not tested or not shown; + = active, no number.

SMILES | Myeloid diff MLP | T cell HTS | Vif inh | DSG3 Ab inh
CCCCC(=O)Nc1cc(OC)c(NC(=S)Nc2ccc(OC)cc2)cc1OC | i | . | -3 | 108
Cc1cc(C)c2c(CN3CCN(c4ccccc4)CC3)cc(=O)oc2c1 | i | . | . | .
CC1(C)COCN1S(=O)(=O)c1ccc(C(=O)Nc2nnc(-c3ccc(Cl)s3)o2)cc1 | . | 435 | . | .
O=C(O)C1CCC(C(=O)O)SS1 (stereo unspecified) | i | . | 3 | .
CC(C)CNc1ncnc2[nH]ncc12 | i | . | 2 | 111
CCN(CC(=O)Nc1ccc(NC(C)=O)cc1)C(=O)c1c(C)nn(Cc2ccc(C)cc2)c1Cl | i | . | 17 | 97
CC(=O)Nc1ccc(Sc2ccc([N+](=O)[O-])o2)cc1 | ? | . | 116* | 92
COc1ccc(-n2c(C)cc(C(=O)Cn3nnc4ccccc4c3=O)c2C)cc1 | i | 306 | -5 | 88
CCOC(=O)c1c(C)[nH]c(C)c1C(=O)COC(=O)/C=C/c1cccc(Cl)c1 | i | 0 | -1 | 89
CC(=O)Nc1ccc(S(=O)(=O)N2c3ccccc3C(C)=CC2(C)C)cc1 | . | 254 | 81* | 128
Cc1c(C=Nc2ccc(S(=O)(=O)N(C)C)cc2)c(O)[nH]c(=O)c1C#N | i | 409 | ? | 92
Cn1c2ccccc2c2cnn(CC(=O)Nc3ccc(F)cc3F)c(=O)c21 | + | 110 | -1 | 100
Cn1c(=NC(=O)CS(=O)(=O)c2ccccc2)sc2cc([N+](=O)[O-])ccc21 | i | 366 | -3 | 97
O=C(NCc1cc(C(F)(F)F)ccc1Cl)c1cccc2c1C(=O)c1ccc(N3CCOCC3)cc1S2(=O)=O | + | 294 | ? | 104
CC(C)n1nnnc1SCC(=O)N(C)C1CCS(=O)(=O)C1 (stereo unspecified) | i | 402 | 5 | .
Cc1cc(C)cc(OCCNC(=O)c2cc(S(=O)(=O)N3CCOCC3)ccc2F)c1 | i | 254 | 4 | 58*
O=C(OCc1cccc(Cl)c1)c1cc(S(=O)(=O)N2CCCCC2)ccc1N1CCOCC1 | + | 0 | . | 104
O=c1c2ccccc2[nH]c(=S)n1CCCN1CCC(Cc2ccccc2)CC1 | i | 174 | 5 | 104
CC(C)=CCN1CCN(Cc2cc(C(C)C)n[nH]2)CC1CCO (stereo unspecified) | + | 460 | -3 | 78
CCOC(=O)C(Cc1ccc(O)c([N+](=O)[O-])c1)N1C(=O)c2ccccc2C1=O (stereo unspecified) | i | . | -9 | 105
Cc1nnc(NC(=O)c2ccc(-c3ccc(Cl)cc3)o2)s1 | i | 495 | -3 | 22*
CN(CC(=O)Nc1ccc(Cl)cc1)CC(=O)N1CCc2ccccc21 | i | . | . | 106
COc1ccccc1NS(=O)(=O)c1cc([N+](=O)[O-])ccc1N/N=C/c1sc(N2CCOCC2)nc1-c1ccccc1 | + | 428 | 3 | 115
COC(=O)[C@]12CCCCC=C1N(CCC1=CCCCC1)C(=O)[C@H](CC(=O)NCc1ccccc1)C2 | i | . | . | .
O=S(=O)(c1ccc(NC(=S)Nc2ccc(OC(F)F)cc2)cc1)N1CCOCC1 | + | 218 | -3 | 115
SMILES | Myeloid diff MLP | T cell HTS | Vif inh | DSG3 Ab inh
O=C(/C=C\c1ccco1)Nc1cc([N+](=O)[O-])ccc1F | ? | 390 | 64* | 92
Cc1nnc(NC(=O)CSc2nnc(NC(=O)C(C)(C)C)s2)s1 | i | 433 | 75* | 99
CCN(CC)c1ccc(C(=O)NN)cc1 | + | 202 | -3 | 93
Cc1coc(NC(=O)CSc2nc(-c3ccc(Cl)cc3)cc(C(F)(F)F)c2C#N)n1 | + | 496 | -3 | 91
CN(C)c1cc[n+](CC(=O)c2ccc(Br)cc2)cc1 | i | 283 | 0 | 115
CO/N=C(/COc1ccc(F)cc1)c1ccc(OC)cc1 | i | 244 | -1 | 72*
Cc1cc(=O)oc2ccc(OCc3ccccc3)cc12 | i | 595 | 6 | 118
Cc1nc(N2CCCCC2)c2c(C)c(C(=O)Nc3ccc4c(c3)OCCO4)sc2n1 | ? | 364 | -3 | 132
O=C(Nc1nccs1)c1cn(-c2ccccc2)nc1-c1ccncc1 | + | 151 | -3 | 86
COc1ccc(N(CC(=O)Nc2nc3ccc(C)cc3s2)S(=O)(=O)c2c(C)nn(C)c2C)cc1 | + | 455 | 2 | 72
CCOc1ccc(N(CC(=O)NCc2ccc(Cl)cc2)S(=O)(=O)c2ccccc2)cc1 | i | 374 | -1 | -57*
COC(=O)c1ccc(CNC(=O)COC(=O)/C=C/c2cc(OC)c(OC)c(OC)c2)cc1 | i | 263 | -16 | 61*
COc1ccc2[nH]c(C)c(CCNC(=S)Nc3cc(C)ccc3C)c2c1 | i | 554 | 1 | -16*
CC(C)Nc1nc(NCCOc2ccccc2Cl)c2sc(-c3ccccc3)cc2n1 | i | . | -2 | .
C=C1CC(COc2cc(=O)oc3ccccc23)(c2ccccc2)OC1=O (stereo unspecified) | ? | . | 56* | .
CCC(=O)N1CCN(c2ccc(NC(=O)c3ccc([N+](=O)[O-])o3)cc2Cl)CC1 | ? | . | 66* | 96
CCCNC(=O)c1cc(C2CCCCN2C(=O)c2cc(C(C)(C)C)nn2C)on1 (stereo unspecified) | i | . | -15 | .
CCCCOCCCNC(=O)C[C@@H]1C[C@@]2(C(=O)OCC)CCC=C2N(Cc2ccc(Cl)cc2Cl)C1=O | i | . | . | .
COc1ccc(CN2C3CCC2CC(NC(=O)c2cc(OC)c(OC)c(OC)c2)C3)cc1 (stereo unspecified) | i | 674 | 63* | 103
O=C(CCCCn1ccc(=O)[nH]c1=O)Nc1ccc(C(=O)O)c(O)c1 | i | . | 8 | 95
Nc1nc2c(ncn2COCCO)c(=O)[nH]1 | i | 278 | -2 | 116
CC(C(=O)Nc1ccc(C#N)cc1)N1CCN(C(=O)C2CC2)CC1 (stereo unspecified) | i | 522 | -12 | 107
COc1ccc(NC(=O)c2cc(C3CCCCN3C(=O)c3cc(C(C)(C)C)nn3C)on2)c(C)c1 (stereo unspecified) | i | . | -10 | .
Oc1ccccc1C1SC(c2ccccc2O)SC(c2ccccc2O)S1 (stereo unspecified) | i | . | 60* | 99
Cc1nn(C)c(NC(=O)c2ccc(Cl)cc2Cl)c1Br | + | 508 | -4 | 94
SMILES | Myeloid diff MLP | T cell HTS | Vif inh | DSG3 Ab inh
COc1cc(O)c(C(CC(=O)N2CCCC2)c2ccc(N(C)C)cc2)c(OC)c1 (stereo unspecified) | i | 321 | 74* | 98
O=C(O)c1ccc(-c2ccc(/C=N/Nc3ccc([N+](=O)[O-])cc3)o2)cc1 | + | 252 | i | 6.2*
CCOCCCn1c(=N)c(S(=O)(=O)c2ccc(C)cc2)cc2c(=O)n3cc(C)ccc3nc21 | i | 590 | 50* | .
COc1cc2c(c(OC)c1O)C(=O)CO2 | i | 280 | -3 | 91
COc1ccc(NC(=O)NC2CCCCCCC2)c(OC)c1 | i | 380 | 2 | 111
O=C(CN1CCN(Cc2ccccc2)CC1)Nc1ccc(Br)cc1 | i | 194 | -8 | 108
